TRPC4 agonist: TRPC4 (mouse) channel activation; 0.49% of 310,000 active; HEK293 TRPC4beta/mu-opioid, Fluo4 calcium fluorescence; stronger effect = higher value; B-score at 10 µM;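 active means B-score above 5 SD of library B-scores, and initial fluorescence ratio not above library mean plus 5 SD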;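 further: positive B-score marks a calcium rise read as TRPC4 activation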
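Test system: HEK293 cells stably co-expressing mouse TRPC4beta and mu-opioid receptor | Schedule: Fluo4 dye loading 45 min at room temperature, 110 s recording | Measured by: Kinetic Fluo4 calcium fluorescence, 5 s baseline at 1 Hz | Evaluation: B score of integrated ratio | Controls: Buffer (low) and maximal DAMGO (high)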
TRPC6 inh: inhibitors of mouse TRPC6 channel; B-score at 10 µM; 1.1% of 310,000 active; HEK293-TRPC6, membrane potential dye, ACh-evoked depolarization; stronger effect = lower value; Q61143;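 active means B-score under library mean minus 3 SD, initial fluorescence not abnormally high, positive integrated signal ratio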;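 further: B-score derived from integrated fluorescence ratio over the kinetic read; more negative B-score means stronger inhibition of depolarization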
Target sequence (Q61143 whole entry, looked up): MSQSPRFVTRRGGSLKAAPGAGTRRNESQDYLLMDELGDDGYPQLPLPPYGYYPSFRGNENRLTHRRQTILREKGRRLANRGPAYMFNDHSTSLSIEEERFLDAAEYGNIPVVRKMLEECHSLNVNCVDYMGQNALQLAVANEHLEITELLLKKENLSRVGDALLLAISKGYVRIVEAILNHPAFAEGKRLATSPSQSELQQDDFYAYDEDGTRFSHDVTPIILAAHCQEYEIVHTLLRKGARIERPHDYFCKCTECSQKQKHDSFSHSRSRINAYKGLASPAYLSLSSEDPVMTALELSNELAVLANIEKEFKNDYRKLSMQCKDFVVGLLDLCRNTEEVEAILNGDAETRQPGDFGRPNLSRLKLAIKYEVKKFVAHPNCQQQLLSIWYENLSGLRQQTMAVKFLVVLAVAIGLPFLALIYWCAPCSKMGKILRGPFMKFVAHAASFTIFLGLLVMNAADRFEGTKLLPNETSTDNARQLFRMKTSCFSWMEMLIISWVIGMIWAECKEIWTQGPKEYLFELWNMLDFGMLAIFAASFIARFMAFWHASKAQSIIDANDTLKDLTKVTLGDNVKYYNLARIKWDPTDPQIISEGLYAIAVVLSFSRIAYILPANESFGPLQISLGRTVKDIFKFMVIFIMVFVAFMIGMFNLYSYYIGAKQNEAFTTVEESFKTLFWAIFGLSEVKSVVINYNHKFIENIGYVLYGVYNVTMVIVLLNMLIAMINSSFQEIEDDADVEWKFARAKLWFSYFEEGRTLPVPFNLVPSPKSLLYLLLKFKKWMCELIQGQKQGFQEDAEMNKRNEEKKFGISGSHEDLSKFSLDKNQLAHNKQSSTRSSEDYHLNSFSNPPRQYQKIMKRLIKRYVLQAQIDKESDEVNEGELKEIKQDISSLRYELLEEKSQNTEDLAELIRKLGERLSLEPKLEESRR
TRPC4 PAM: allosteric potentiators of mouse TRPC4 channel; HEK293 TRPC4beta/mu-opioid, DAMGO EC20, Fluo-4 Ca2+ flux; stronger effect = higher value; 0.42% of 310,000 active; Q9QUQ5; B-score at 10 µM;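 active means B-score of calcium response area above 5 SD of library B-scores, with initial fluorescence ratio within 5 SD of library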;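 further: B-score of integrated fluorescence ratio over time as area under calcium response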
TRPC4 block: inhibitors of mouse TRPC4 channel. Q9QUQ5. HEK293 TRPC4beta/mu-opioid, DAMGO-evoked Fluo4 calcium flux; stronger effect = lower value. B-score at 10 µM. 0.39% of 300,000 active. AID 2247;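 active means B-score over 3 SD under the library average, no early fluorescence shift, positive overall ratio signal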
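Assay system: HEK293 cells with stable TRPC4beta plus mu-opioid receptor expression. Dosing: single dose. Measured by: Fluo4 Ca2+ flux fluorescence. Also added: DAMGO in two steps, submaximal then maximal. Read-out: B score from integrated Fluo4 fluorescence ratio.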
TRPC6 act: mouse TRPC6 channel activation; 0.13% of 310,000 active; B-score at 10 µM; AID 2550; Q61143; HEK293-TRPC6 membrane potential dye fluorescence; stronger effect = higher value;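 active means B-score of the integrated fluorescence ratio above library mean plus 3 SD, and starting fluorescence ratio within library mean plus 5 SD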;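 further: higher score means more depolarization so channel activation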
* hit, by the source's call; i = inactive; . = no result given; ! = repeats disagree. An excerpt weighted towards active compounds, which were near 2.3% of everything screened.

SMILES	TRPC4 agonist	TRPC6 inh	TRPC4 PAM	TRPC4 block	TRPC6 act
CC1CCCCN1S(=O)(=O)c1ccc(C(=O)N(CCCN(C)C)c2nc3ccc(Br)cc3s2)cc1 (stereo not given)	143*	i	i	i	i
O=C(COC(=O)c1cc(-c2cccs2)nn1-c1ccccc1)Nc1ccc(F)c([N+](=O)[O-])c1	i	i	i	i	i
CC(C)CN(C(=O)CN1CCc2ccccc21)c1c(N)n(CC(C)C)c(=O)[nH]c1=O	i	i	i	i	i
O=C(Nc1nnc(C2=COCCO2)o1)c1cccc([N+](=O)[O-])c1	i	i	i	i	i
COCCCN(C(=S)NC(=O)c1ccc(C(C)(C)C)cc1)c1c(N)n(Cc2ccccc2)c(=O)[nH]c1=O	i	i	i	i	i
CC1CCCCC1NC(=O)c1ccc(S(=O)(=O)N2CCCC2)cc1 (stereo not given)	i	i	i	i	i
CC(=O)N/C(=N\OCc1ccccc1Cl)c1nonc1NC(C)=O	i	i	i	i	i
Cc1ccc(NC(=O)c2cc(NC(=O)c3ccco3)ccc2N2CCOCC2)cc1	i	i	i	i	i
CCCCCN=C(N)N/N=C/c1c[nH]c2ccc(OC)cc12	66*	i	i	i	i
Cc1ccn2c(CNCCCn3cccn3)c(C(=O)N3CCCCCC3)nc2c1	i	i	i	-7*	i
O=C(CC(=O)c1c(F)cccc1Cl)c1ccccc1O	84*	i	i	i	i
c1ccc(CCNc2ncnc3sccc23)nc1	51*	i	i	i	i
Cc1ccccc1Nc1nc(NCc2ccco2)c2ccccc2n1	49*	-5.8*	i	-9*	i
CCOC(=O)/C(=N\O)C1=NC(C)(C)Cc2ccccc21	i	i	i	i	i
CCCc1c(C(=O)N/N=C/c2ccccc2C(F)(F)F)nnn1-c1nonc1N	i	i	i	i	i
CCOc1ccc(NC(=O)c2c(NC(=O)CNCCN3CCOCC3)sc3c2CCC3)cc1	i	-5.73*	i	i	i
Cc1cccc(NC(=S)NC(C)CCc2ccccc2)c1 (stereo not given)	i	i	i	i	i
CCOc1ccc(NC(=O)C2C(c3ccccc3)C2(Cl)Cl)cc1 (stereo not given)	i	i	i	i	i
O=C(NC(Nc1nc2ccc([N+](=O)[O-])cc2s1)(C(F)(F)F)C(F)(F)F)c1ccccc1Cl	i	-6.93*	i	i	14*
CC1=C/C(=C\C=C(C#N)C#N)N(C)c2ccccc21	i	i	i	i	i
COc1ccc(C(=O)NC(=S)NNC(=O)c2ccc(C)cc2)cc1	189*	i	i	i	i
O=C(CCc1nc2ccccc2c(=O)[nH]1)N1CCN(C/C=C/c2ccccc2)CC1	i	i	i	i	i
COc1c(C)cc(S(=O)(=O)NCc2ccccn2)c(C)c1C	i	i	i	i	i
O=c1c2sccc2n(Cc2cc(=O)n3ccccc3n2)c(=O)n1-c1ccccc1	i	i	i	i	i
Clc1cc(Br)ccc1OCCCNCc1ccccc1	75*	i	i	i	i
SMILES	TRPC4 agonist	TRPC6 inh	TRPC4 PAM	TRPC4 block	TRPC6 act
CSc1nnc(C2CCN(CC(=O)Nc3ccccc3N3CCOCC3)CC2)n1C	i	i	i	i	i
CCOc1nc(C)cc(C)c1S(=O)(=O)c1cccc(C)c1	i	i	19*	i	i
CC1CN(S(=O)(=O)c2cccc(C(=O)N(Cc3nnc(-c4ccccc4Cl)o3)C3CC3)c2)CC(C)O1 (stereo not given)	i	i	i	i	i
O=C(CSc1nnnn1C1CCCCC1)Nc1ccc(F)cc1	i	i	i	i	i
Cc1ccc(Cl)cc1N1CCN(S(=O)(=O)c2c(C)[nH]c(C)c2C(=O)N2CCCCC2)CC1	i	i	i	i	i
CCN(CC)C(=O)c1sc2nc(-c3ccccn3)[nH]c(=O)c2c1C	68*	i	i	i	i
CC1(C)CC(NC2C3CC4CC(C3)CC2C4)CC(C)(C)N1 (stereo not given)	i	i	12*	i	i
O=C(NNC(=S)NC(=O)c1ccccc1[N+](=O)[O-])c1ccc(Cl)cc1Cl	49*	i	i	i	i
Cc1ccc(S(=O)(=O)CCC(=O)NC2CCCC2)cc1	i	i	i	i	i
O=C(NCc1cccs1)C1CC(c2ccccc2O)=NO1 (stereo not given)	i	i	i	i	i
COc1ccc(NC(=O)C2CCCN(c3nn4c(=O)cc(C)nc4s3)C2)cc1 (stereo not given)	i	i	i	i	i
Cn1cccc1-c1nc2ccccc2n1Cc1ccccc1	i	i	i	-5*	i
O=C(CCCSc1nc2ccccc2[nH]1)Nc1nnc(-c2ccccc2)o1	i	i	i	-6*	i
CCCCOc1ccc(CSC2=NCCN2)cc1[N+](=O)[O-]	i	i	i	i	i
CCOC(=O)C1CCN(CC(O)COc2ccc(C(C)(C)C)cc2)CC1 (stereo not given)	i	i	i	-6*	i
CCC(=O)Nc1cccc(-n2nnnc2SCC(=O)N2CCCCC2)c1	i	i	10*	i	i
Cc1cc(Cl)cc(Cl)c1OCCCCN(C)C	i	i	36*	i	i
O=[N+]([O-])c1ccc(/C=N/Nc2nc(N3CCCCCC3)nc(N3CCCCCC3)n2)o1	i	i	32*	i	i
COc1cc(/C=C2\C(=N)N3N=C(S(C)(=O)=O)SC3=NC2=O)ccc1OC(=O)c1cccs1	i	i	i	-7*	i
Cc1c(N(C)S(=O)(=O)c2cc(C(=O)Nc3ccccn3)ccc2Cl)c(=O)n(-c2ccccc2)n1C	i	i	i	-5*	i
O=C(c1ccc2c(c1)OCO2)C1CCCN(Cc2cc(F)ccc2-n2cccn2)C1 (stereo not given)	i	i	i	-5*	i
CCOc1ccc(S(=O)(=O)N2CCOCC2)cc1NC(=O)CSCc1c(C)noc1C	i	i	10*	i	i
COc1ccc(/C=C2\SC(=S)N(N3C(=O)CCC3=O)C2=O)cc1O	i	i	144*	i	i
C/C(=N\Nc1ccc(C(=O)O)cc1)c1ccc2c(c1)Nc1ccccc1S2	i	i	i	-6*	i
COc1ccc(CNC(=O)c2cc3c(=O)n4cccc(C)c4nc3n(CC3CCCO3)c2=N)cc1 (stereo not given)	i	i	i	i	i

Screening results as filed in PubChem.
